Test results reported in ChEMBL document CHEMBL2086227, “Synthesis and evaluation of anticonvulsant and antidepressant activities of 5-alkoxytetrazolo[1,5-c]thieno[2,3-e]pyrimidine derivatives” (Eur J Med Chem, 2012).
Active and inactive are the calls of the source. The calls are words filed in the database; no cut-off is given here.

What was measured:
Mus musculus [1] = experiment: Anticonvulsant activity in Kunming mouse assessed as protection against maximal electroshock-induced seizure at 30 mg/kg, ip; type: functional, organism-based; parameters: dose 30 mg/kg
Procedure, shortened: (§1)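 Mice held on a 12-h light/dark cycle at 23 ± 2 °C with free food and water. Compounds were given ip as suspensions in aqueous Tween 80 (3% v/v, 0.9% NaCl) at 0.05 mL/20 g body weight. The maximal electroshock test was scored as number of animals protected over number tested.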

Mus musculus [2] = experiment: Anticonvulsant activity in Kunming mouse assessed as protection against maximal electroshock-induced seizure at 100 mg/kg, ip; type: functional, organism-based; parameters: dose 100 mg/kg; procedure, shortened: as §1
Mus musculus [3] = experiment: Anticonvulsant activity in Kunming mouse assessed as protection against maximal electroshock-induced seizure at 300 mg/kg, ip; type: functional, organism-based; parameters: dose 300 mg/kg; procedure, shortened: as §1
Mus musculus [4] = experiment: Antidepressant activity in Kunming mouse assessed as decrease in immobility time at 100 mg/kg, ip measured for last 4 mins of 6 mins test after 30 mins post dose by forced swimming test relative to control; type: functional; parameters: scale not given: the % may be the effect or the level left; conditions: route intraperitoneal
Procedure, shortened: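 Mice were dosed ip with compounds at 100 mg/kg, suspended in 3% Tween 80 in 0.9% NaCl (0.05 mL/20 g); controls got 3% aqueous Tween 80. After 30 min each mouse was placed in a water-filled cylinder (water depth 10 cm, 23–25 °C) for 6 min. Upright floating with only slight movements was scored as immobility, timed over the last 4 min. Mean ± S.E.M., n = 8.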

Mus musculus [5] = experiment: Toxicity in Kunming mouse assessed as increase in locomotor activity at 100 mg/kg, ip administered 60 mins prior to test measured for 3 mins by open-field test; type: organism-based; parameters: dose 100 mg/kg, route intraperitoneal; conditions: in vivo, 0.05 h
Procedure, shortened: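 Open-field exploratory activity was recorded for 3 min, starting 60 min after ip dosing in 3% Tween 80/0.9% NaCl vehicle. Counts were taken for locomotion (line crossings), rearing (standing on hind legs) and grooming, and compared with a vehicle control group.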

| SMILES | Activity (Mus musculus [1]) | Activity (Mus musculus [2]) | Activity (Mus musculus [3]) | Activity (Mus musculus [4]) | Activity (Mus musculus [5]) |
| --- | --- | --- | --- | --- | --- |
| Fc1ccccc1Oc1nc2ccsc2c2nnnn12 | inactive | inactive | inactive | 9.33% | – |
| Cc1cccc(Oc2nc3ccsc3c3nnnn23)c1 | inactive | inactive | inactive | 39.04% | – |
| Cc1ccccc1Oc1nc2ccsc2c2nnnn12 | inactive | inactive | inactive | 36.44% | – |
| COc1cccc(Oc2nc3ccsc3c3nnnn23)c1 | inactive | inactive | inactive | 37.41% | – |
| Nc1ccccc1Oc1nc2ccsc2c2nnnn12 | inactive | – | Active | 22.8% | – |
| c1ccc2c(Oc3nc4ccsc4c4nnnn34)cccc2c1 | inactive | inactive | inactive | 9.25% | – |
| Clc1cccc(Oc2nc3ccsc3c3nnnn23)c1 | inactive | inactive | inactive | 15.42% | – |
| c1ccc(Oc2nc3ccsc3c3nnnn23)cc1 | inactive | inactive | – | 26.46% | – |
| c1cnc2c(Oc3nc4ccsc4c4nnnn34)cccc2c1 | inactive | inactive | inactive | 23.62% | – |
| Clc1ccc(Oc2nc3ccsc3c3nnnn23)cc1 | inactive | inactive | inactive | 35.63% | – |
| COc1ccccc1Oc1nc2ccsc2c2nnnn12 | inactive | inactive | inactive | 26.05% | – |
| COc1ccc(Oc2nc3ccsc3c3nnnn23)cc1 | inactive | inactive | inactive | 46.18% | – |
| Clc1ccccc1Oc1nc2ccsc2c2nnnn12 | inactive | inactive | inactive | 40.17% | – |
| Brc1ccc(Oc2nc3ccsc3c3nnnn23)cc1 | inactive | – | Active | 10.06% | – |
| FC(F)(F)c1ccc(Oc2nc3ccsc3c3nnnn23)cc1 | inactive | inactive | inactive | 25.16% | – |
| CNCCC(Oc1ccc(C(F)(F)F)cc1)c1ccccc1 (stereo not drawn) [FLUOXETINE] | – | – | – | 58.09% | – |
| Fc1cccc(Oc2nc3ccsc3c3nnnn23)c1 | inactive | inactive | inactive | 25.73% | – |
| Cc1ccc(Oc2nc3ccsc3c3nnnn23)cc1 | inactive | inactive | inactive | 36.6% | – |
| Fc1ccc(Oc2nc3ccsc3c3nnnn23)cc1 | inactive | inactive | inactive | 18.18% | – |
| Clc1ccc(Oc2nc3ccsc3c3nnnn23)c(Cl)c1 | inactive | inactive | inactive | 51.62% | Non-toxic |
| Nc1cccc(Oc2nc3ccsc3c3nnnn23)c1 | inactive | inactive | – | 27.59% | – |
